Active and inactive are the calls of the source. The calls are words filed in the database; no cut-off is given here.
What was measured:
[1] = biological target: T1, C5a anaphylatoxin chemotactic receptor 1 (Homo sapiens, UniProt P21730); assay: Antagonist activity at human recombinant C5a receptor in HEK cells assessed as inhibition of C5a-induced calcium mobilization; format: functional, cell-based, HEK293
T1 sequence (P21730 whole entry): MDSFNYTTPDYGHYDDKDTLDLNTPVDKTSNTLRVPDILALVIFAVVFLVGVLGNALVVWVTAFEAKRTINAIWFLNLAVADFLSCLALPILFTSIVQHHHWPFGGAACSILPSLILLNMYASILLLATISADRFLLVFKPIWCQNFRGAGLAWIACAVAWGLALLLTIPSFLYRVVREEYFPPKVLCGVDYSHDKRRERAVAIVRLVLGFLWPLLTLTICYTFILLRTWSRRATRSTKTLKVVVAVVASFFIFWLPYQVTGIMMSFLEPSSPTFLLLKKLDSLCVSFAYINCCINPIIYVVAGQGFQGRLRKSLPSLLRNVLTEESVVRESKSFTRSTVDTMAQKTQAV

[2] = Metabolic stability in human liver microsomes assessed as intrinsic clearance
[3] = Metabolic stability in Sprague-Dawley rat hepatocytes assessed as intrinsic clearance measured per 10^6 cells
[4] = Lipophilicity, log D at pH 7.4; conditions: buffer
[5] = biological target: T2, C5a anaphylatoxin chemotactic receptor 1 (Mus musculus) (UniProt P30993); assay: Antagonist activity at mouse recombinant C5a receptor expressed in HEK cells assessed as inhibition of C5a-induced calcium mobilization at 30 uM; format: functional, cell-based; conditions: HEK293
T2 sequence (whole entry): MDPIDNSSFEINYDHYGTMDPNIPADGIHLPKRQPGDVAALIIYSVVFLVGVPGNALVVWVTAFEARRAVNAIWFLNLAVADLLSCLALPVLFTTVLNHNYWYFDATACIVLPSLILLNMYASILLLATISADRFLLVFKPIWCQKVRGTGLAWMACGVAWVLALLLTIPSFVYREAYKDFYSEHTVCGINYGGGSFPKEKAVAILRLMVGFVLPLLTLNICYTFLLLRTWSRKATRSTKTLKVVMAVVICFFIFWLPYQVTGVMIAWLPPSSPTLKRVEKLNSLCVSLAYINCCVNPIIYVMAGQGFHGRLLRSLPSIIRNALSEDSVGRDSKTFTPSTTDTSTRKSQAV
Summary of the method: (§1)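 Non-human (dog, mouse or rat) recombinant C5aR cell lines tested for antagonism of C5a-stimulated intracellular calcium mobilization. Values are means of at least two experiments.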

[6] = biological target: T3, C5a anaphylatoxin chemotactic receptor 1 (Rattus norvegicus) (UniProt P97520); assay: Antagonist activity at rat recombinant C5a receptor expressed in HEK cells assessed as inhibition of C5a-induced calcium mobilization at 30 uM; format: functional, cell-based; conditions: HEK293; summary of the method: as §1
T3 sequence (whole entry): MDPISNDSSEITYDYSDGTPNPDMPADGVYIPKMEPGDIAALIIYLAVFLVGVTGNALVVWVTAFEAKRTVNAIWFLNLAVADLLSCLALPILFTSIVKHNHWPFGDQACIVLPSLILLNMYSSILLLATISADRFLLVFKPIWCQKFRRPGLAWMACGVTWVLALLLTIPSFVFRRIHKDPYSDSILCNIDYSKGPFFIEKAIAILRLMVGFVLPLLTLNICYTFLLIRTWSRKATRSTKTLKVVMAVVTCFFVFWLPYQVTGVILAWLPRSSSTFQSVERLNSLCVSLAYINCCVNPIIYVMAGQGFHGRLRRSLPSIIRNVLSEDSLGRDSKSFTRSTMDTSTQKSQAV

[7] = biological target: T4, C5a anaphylatoxin chemotactic receptor 1 (Canis lupus familiaris) (UniProt P30992); assay: Antagonist activity at dog recombinant C5a receptor expressed in HEK cells assessed as inhibition of C5a-induced calcium mobilization at 30 uM; format: functional, cell-based; conditions: HEK293; summary of the method: as §1
T4 sequence (whole entry): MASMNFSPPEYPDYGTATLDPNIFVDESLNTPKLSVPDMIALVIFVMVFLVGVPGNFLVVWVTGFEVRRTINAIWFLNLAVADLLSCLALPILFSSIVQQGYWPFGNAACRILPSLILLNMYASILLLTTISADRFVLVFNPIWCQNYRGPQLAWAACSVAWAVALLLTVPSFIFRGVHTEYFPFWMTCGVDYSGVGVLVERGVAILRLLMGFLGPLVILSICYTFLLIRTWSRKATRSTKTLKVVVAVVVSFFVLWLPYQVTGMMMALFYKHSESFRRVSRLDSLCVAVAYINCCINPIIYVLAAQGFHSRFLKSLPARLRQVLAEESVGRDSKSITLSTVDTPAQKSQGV

[8] = biological target: T1, C5a anaphylatoxin chemotactic receptor 1; assay: Displacement of [Alexa647]C5a from human recombinant C5a receptor expressed in HEK cells by whole cell binding assay; format: cell-based, HEK293
Summary of the method: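 Whole-cell FMAT competition binding measured inhibition of Alexa-647-labeled C5a binding to HEK-293 cells co-expressing human recombinant C5aR and Gα16. pIC50 derived; values are means of at least two experiments.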

[9] = biological target: T1, C5a anaphylatoxin chemotactic receptor 1
[10] = biological target: T1, C5a anaphylatoxin chemotactic receptor 1; assay: Displacement of [125I]C5a from human recombinant C5a receptor expressed in HEK cells by membrane binding assay
[11] = biological target: T1, C5a anaphylatoxin chemotactic receptor 1; assay: Displacement of from human recombinant C5a receptor expressed in HEK cells by membrane binding assay in presence

Row | SMILES | IC50 [1] [nM] | microsomal CLint ([2]; liver microsomes) [µL/min/mg] | hepatocyte CLint [3] [µL/min/1e6 cells] | logD [4] | also measured
1 | COc1ccc(N(C(=O)c2ccoc2C)C(C(=O)NC[C@@H](C)O)c2ccccc2F)c(OC)c1 (some centres undefined) | 39.8 | 134 | 75 |  | 
2 | COc1ccc(N(C(=O)c2ccccc2)C(C)C(=O)NC2CCCC2)c(OC)c1 (centres undefined) | > 10000 |  |  |  | 
3 | CN(C(=O)c1ccccc1)C(C(=O)NC1CCCC1)c1ccccc1F (centres undefined) | > 10000 |  |  |  | 
4 | COc1ccc(N(C(=O)c2ccccc2)C(C(=O)NC[C@H](C)O)c2ccccc2F)c(OC)c1 (some centres undefined) | > 100 |  |  |  | 
5 | COc1ccc(N(C(=O)c2occc2CO)C(C(=O)NC[C@@H](C)O)c2ccccc2F)c(OC)c1 (some centres undefined) |  |  | 8 | 1.4 | microsomal CLint ([2]; microsomes): 12 µL/min/mg
6 | COc1ccc(N(C(=O)c2ccccc2)C(C(=O)NC2CCCC2)c2ccccc2F)c(OC)c1 (centres undefined) | 25.1 |  |  | 3.9 | Activity [5]: inactive; Activity [6]: inactive; Activity [7]: inactive; IC50 [8]: 39.8 nM; EC50 [9]: 123 nM; IC50 [10]: 794 nM; IC50 [11]: 31.6 nM
7 | COc1ccc(N(C(=O)c2occc2C)C(C(=O)NC[C@@H](C)O)c2ccccc2F)c(OC)c1 (some centres undefined) | 20 | 126 | 87 |  | 
8 | COc1ccc(N(C(=O)c2ccco2)C(C(=O)NC2CCCC2)c2ccccc2F)c(OC)c1 (centres undefined) | 126 | > 150 | > 150 |  | Activity [5]: inactive; Activity [6]: inactive; Activity [7]: inactive; IC50 [8]: 79.4 nM; IC50 [10]: 3160 nM; IC50 [11]: 251 nM
9 | COc1ccc(N(C(=O)c2occc2Cl)C(C(=O)NC[C@@H](C)O)c2ccccc2F)c(OC)c1 (some centres undefined) | 200 | 148 | 59 | 2.2 | 
10 | COCc1ccoc1C(=O)N(c1ccc(OC)cc1OC)C(C(=O)NC[C@@H](C)O)c1ccccc1F (some centres undefined) | 100 | 76 | 35 | 2 | 
11 | COc1ccc(N(C(C)=O)C(C(=O)NC2CCCC2)c2ccccc2F)c(OC)c1 (centres undefined) | 794 |  |  |  | 
12 | COc1ccc(N(C(=O)c2ccccc2)C(C(=O)O)c2ccccc2F)c(OC)c1 (centres undefined) | > 10000 |  |  |  | 
13 | COc1ccc(N(C(=O)c2ccoc2Cl)C(C(=O)NC[C@@H](C)O)c2ccccc2F)c(OC)c1 (some centres undefined) | 316 | 48 | 33 | 2.4 | 
14 | COc1ccc(N(C(=O)c2ccccc2)C(C(=O)NC[C@@H](C)O)c2ccccc2F)c(OC)c1 (some centres undefined) | 63.1 | 104 | > 150 | 2.55 | 
15 | COc1ccc(N(C(=O)c2ccccc2)C(C(=O)NC(C)CN(C)C)c2ccccc2F)c(OC)c1 (centres undefined) | 1000 | 135 | 33 |  | 
16 | COc1ccc(N(C(=O)c2occc2CN(C)C)C(C(=O)NC[C@@H](C)O)c2ccccc2F)c(OC)c1 (some centres undefined) | 3160 | 12 | < 3 |  | 
